This note sets out measurements from ChEMBL document CHEMBL3774363, “Potent Triazole Bisphosphonate Inhibitor of Geranylgeranyl Diphosphate Synthase” (ACS Med Chem Lett, 2015).

Calls of active or inactive are those of the source. No cut-off for these calls is given here.

Assay [1] can be described thus: Cytotoxicity against human RPMI8226 after 48 hrs by MTT assay. The class given is functional. As to conditions: RPMI-8226, 48 h. Background: Tetrazolium assays rely on reduction of a dye to a coloured formazan, in cell work by metabolically active cells.
Another assay is filed under the species Homo sapiens. Nature of the assay: Selectivity index, ratio of IC50 for FDPS (unknown origin) to IC50 for GGDPS (unknown origin).
Assay [2] deals with T1, Geranylgeranyl pyrophosphate synthase (Homo sapiens, UniProt O95749).
T1 sequence (O95749 whole entry): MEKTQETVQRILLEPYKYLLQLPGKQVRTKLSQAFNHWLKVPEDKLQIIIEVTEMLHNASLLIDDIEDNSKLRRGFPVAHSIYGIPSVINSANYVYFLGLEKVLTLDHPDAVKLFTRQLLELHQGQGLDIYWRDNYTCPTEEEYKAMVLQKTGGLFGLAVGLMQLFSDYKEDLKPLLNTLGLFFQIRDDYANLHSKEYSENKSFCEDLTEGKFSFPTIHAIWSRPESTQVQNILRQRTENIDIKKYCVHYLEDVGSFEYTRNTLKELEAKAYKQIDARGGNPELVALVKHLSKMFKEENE
Nature of the assay: Inhibition of recombinant GGDPS (unknown origin) assessed as radiolabeled GGPP formation preincubated for 10 mins followed by addition of 10 uM FPP substrate and [14C]IPP for 30 mins by liquid scintillation counter analysis.

For assay [3], the target named is T2, Farnesyl pyrophosphate synthase (Homo sapiens, UniProt P14324).
T2 sequence (P14324 whole entry): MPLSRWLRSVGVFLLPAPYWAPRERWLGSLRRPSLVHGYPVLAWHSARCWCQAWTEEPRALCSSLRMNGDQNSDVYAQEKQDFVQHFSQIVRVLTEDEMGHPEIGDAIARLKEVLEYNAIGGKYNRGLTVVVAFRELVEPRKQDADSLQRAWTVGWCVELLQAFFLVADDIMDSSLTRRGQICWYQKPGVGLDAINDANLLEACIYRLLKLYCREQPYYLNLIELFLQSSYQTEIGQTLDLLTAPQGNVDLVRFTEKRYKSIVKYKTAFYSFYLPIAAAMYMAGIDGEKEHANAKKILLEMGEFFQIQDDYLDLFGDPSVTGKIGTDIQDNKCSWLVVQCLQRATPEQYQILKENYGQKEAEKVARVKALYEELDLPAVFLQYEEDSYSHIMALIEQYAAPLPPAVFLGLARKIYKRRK
The assay can be described thus: Inhibition of recombinant FDPS (unknown origin) assessed as radiolabeled FPP formation preincubated for 10 mins followed by addition of 10 uM GPP substrate and [14C]IPP for 30 mins by liquid scintillation counter analysis.

In assay [4] the target is T3, Geranylgeranyl pyrophosphate synthase (Homo sapiens) (UniProt O95749).
T3 sequence (whole entry): T1 sequence (O95749 whole entry)
The assay can be described thus: Inhibition of GGDPS in human RPMI8226 cells assessed as disruption of Rap1a geranylation after 48 hrs by immunoblot analysis. The format is cell-based. As to conditions: RPMI-8226. Put shortly: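 RPMI-8226 human myeloma cells incubated 48 h with or without compound, with lovastatin (10 μM) as positive control. Cells were lysed in RIPA buffer and immunoblotted with an antibody that detects only unmodified Rap1a, with β-tubulin as loading control. The value is the lowest concentration at which disruption was seen; blots are representative of two independent studies.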

Assay [5] concerns the target T3, Geranylgeranyl pyrophosphate synthase (Homo sapiens). Nature of the assay: Inhibition of GGDPS in human RPMI8226 cells assessed as disruption of Rap1a geranylation at 50 nM after 48 hrs by immunoblot analysis. Conditions: RPMI-8226. (In general: In western blotting, separated proteins are transferred to a membrane and probed.)

What is called EC50 is the concentration needed to bring the measured effect to its halfway point. A high value points to a less potent agent. By IC50 is commonly meant the concentration that gives 50% inhibition. Regarding `CC(C)=CCC/C(C)=C/CC(Cc1cn(CCC=C(C)C)nn1)(P(=O)(O)O)P(=O)(O)O`, in assay [1], the half-maximal effective concentration (EC50) came out at 1000 nM. Moreover, the Ratio IC50 in the assay filed under Homo sapiens was 34. The values for the IC50 in assay [2] and in assay [3] were 380 nM and 13000 nM, respectively. Further, in assay [4], the Activity was found to be 0.5 µM.
In assay [1], `CC(C)=CCC/C(C)=C/CCn1cc(CC(P(=O)(O)O)P(=O)(O)O)nn1` registered an EC50 of 190 nM. The inhibition result in assay [5] was “Active”. Moreover, in the assay listed under Homo sapiens, the Ratio IC50 turned out to be 620. Besides, the half-maximal inhibitory concentration (IC50) was 45 nM in assay [2] and 28000 nM in assay [3]. Also, the Activity in assay [4] came out at 0.05 µM.
Regarding `CC(C)=CCCn1cc(CC(P(=O)(O)O)P(=O)(O)O)nn1`, the midpoint of the response in assay [1], the EC50, lay at 15000 nM. Besides, the Ratio IC50 in the assay filed under Homo sapiens was 15. Further, the IC50 in assay [2] was 430 nM; in assay [3], 6600 nM. Besides, the Activity in assay [4] is 5 µM.
